ChEMBL document CHEMBL1148435, “N,N-dialkyl-4-[(8-azabicyclo[3.2.1]-oct-3-ylidene)phenylmethyl]benzamides, potent, selective delta opioid agonists” (Bioorg Med Chem Lett, 2004)

Legend:
[1] = molecular target: T1, Delta-type opioid receptor (Homo sapiens, UniProt P41143); assay: Efficacy relative to stimulation of [35S]GTP-gamma-S, binding by SNC80 was calculated for human delta opioid receptor; assay type: functional
[2] = molecular target: T1, Delta-type opioid receptor; assay: Effective concentration against stimulation of [35S]GTP-gamma-S, binding in CHO cells transfected with the human opioid receptor delta 1; assay type: functional, cell-based
Outline: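 Agonist function was read as compound-stimulated [35S]GTPγS binding in CHO cells transfected with the human δ opioid receptor. The method was adapted from one used for bradykinin receptor signal transduction.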

Mu-type opioid receptor = Mu-type opioid receptor (Homo sapiens, UniProt P35372); assay: Binding affinity for mu opioid receptor
Mu-type opioid receptor, sequence (P35372 whole entry): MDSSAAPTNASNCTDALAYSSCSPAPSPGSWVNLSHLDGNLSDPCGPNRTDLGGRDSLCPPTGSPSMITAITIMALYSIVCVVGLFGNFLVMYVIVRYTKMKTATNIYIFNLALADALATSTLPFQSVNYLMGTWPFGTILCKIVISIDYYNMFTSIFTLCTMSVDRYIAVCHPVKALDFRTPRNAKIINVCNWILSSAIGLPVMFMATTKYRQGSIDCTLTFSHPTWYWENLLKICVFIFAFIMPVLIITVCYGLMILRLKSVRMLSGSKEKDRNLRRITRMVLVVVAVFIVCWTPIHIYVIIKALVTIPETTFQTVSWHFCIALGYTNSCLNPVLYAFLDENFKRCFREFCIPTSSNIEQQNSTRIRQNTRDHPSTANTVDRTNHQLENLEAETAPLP

[3] = molecular target: T1, Delta-type opioid receptor; assay: Binding affinity for delta opioid receptor
Mus musculus = assay: Antinociceptive activity was assessed using the mouse abdominal irritant test (MAIT), at a dose of 150 uM/Kg (po); assay type: functional, Abdomen
Outline: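 Mice were dosed orally, 15 mice per compound, in the abdominal irritant test for antinociception, and watched for convulsions.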

T1 sequence (P41143 whole entry): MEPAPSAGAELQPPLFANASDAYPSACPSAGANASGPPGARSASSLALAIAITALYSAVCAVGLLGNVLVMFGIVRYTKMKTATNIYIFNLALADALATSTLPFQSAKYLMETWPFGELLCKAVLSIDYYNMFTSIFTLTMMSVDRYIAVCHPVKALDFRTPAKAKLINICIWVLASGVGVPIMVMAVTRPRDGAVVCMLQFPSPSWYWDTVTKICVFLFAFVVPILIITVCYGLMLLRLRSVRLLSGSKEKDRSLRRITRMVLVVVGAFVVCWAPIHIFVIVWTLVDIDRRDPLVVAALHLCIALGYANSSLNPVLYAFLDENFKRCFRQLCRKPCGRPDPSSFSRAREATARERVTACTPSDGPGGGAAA

SMILES | Relative efficacy [1] | EC50 [2] | Ki (Mu-type opioid receptor) | Ki [3] | Inhibition (Mus musculus)
CCN(CC)C(=O)c1ccc(C(=C2CC3CCC(C2)N3C)c2cccc(O)c2)cc1 | 0.87 | 3 nM | 727 nM | 0.6 nM | 
CCN(CC)C(=O)c1ccc(C(=C2CC3CCC(C2)N3)c2ccc(O)cc2)cc1 | 0.96 | 5 nM | 442 nM | 0.58 nM | 26.7%
CCN(CC)C(=O)c1ccc(C(=C2CC3CCC(C2)N3CCc2ccc(F)cc2)c2ccccc2)cc1 | 0.76 | 27 nM | 393 nM | 2.62 nM | 26.7%
CCN(CC)C(=O)c1ccc(/C(=C2/C[C@H]3CC[C@@H](C2)N3)c2ccccc2)cc1 | 1 | 53 nM | 2310 nM | 0.36 nM | 86.7%
O=C(c1ccc(C(=C2CC3CCC(C2)N3CCc2ccccc2)c2ccccc2)cc1)N1CCCC1 | 0.86 | 1460 nM | 276 nM | 24.1 nM | 
CCCN(CCC)C(=O)c1ccc(C(=C2CC3CCC(C2)N3CCc2ccccc2)c2ccccc2)cc1 | 0.82 | 3560 nM | 644 nM | 7.39 nM | 
C=C(C)CN(CC)C(=O)c1ccc(/C(=C2\C[C@H]3CC[C@@H](C2)N3CCc2ccccc2)c2ccccc2)cc1 | 0.9 | 1080 nM | 229 nM | 2.94 nM | 33%
CCN(CC)C(=O)c1ccc(/C(=C2\C[C@H]3CC[C@@H](C2)N3)c2ccccc2)cc1 | 1.02 | 1.8 nM | 855 nM | 0.023 nM | 86.7%
CCN(CC)C(=O)c1ccc(C(=C2CC3CCC(C2)N3CCc2c[nH]c3ccccc23)c2ccccc2)cc1 | 0.91 | 16 nM | 337 nM | 3.48 nM | 
CCCN1C2CCC1CC(=C(c1ccccc1)c1ccc(C(=O)N(CC)CC)cc1)C2 | 0.87 | 43 nM | 289 nM | 0.39 nM | 93.3%
CCN(CC)C(=O)c1ccc(C(=C2CC3CCC(C2)N3C)c2ccc(OC)cc2)cc1 | 0.85 | 27 nM | 1500 nM | 3.5 nM | 
CCN(CC)C(=O)c1ccc(C(=C2CC3CCC(C2)N3CCOc2ccccc2)c2ccccc2)cc1 | 0.84 | 623 nM | 630 nM | 0.38 nM | 
CC(C)N(C(=O)c1ccc(C(=C2CC3CCC(C2)N3CCc2ccccc2)c2ccccc2)cc1)C(C)C | 0.92 | 5040 nM | 103 nM | 49 nM | 
CCN(CC)C(=O)c1ccc(/C(=C2/C[C@H]3CC[C@@H](C2)N3C)c2ccccc2)cc1 | 0.85 | 149 nM | 9730 nM | 4.5 nM | 90%
CCN(CC)C(=O)c1ccc(C(=C2CC3CCC(C2)N3C)c2cccc(OC)c2)cc1 | 0.87 | 65 nM | 693 nM | 5.9 nM | 
O=C(c1ccc(C(=C2CC3CCC(C2)N3CCc2ccccc2)c2ccccc2)cc1)N1CCOCC1 | 0.76 | 350 nM | 237 nM | 35.2 nM | 

SMILES | Relative efficacy [1] | EC50 [2] | Ki (Mu-type opioid receptor) | Ki [3] | Inhibition (Mus musculus)
CCN(CC)C(=O)c1ccc(C(=C2CC3CCC(C2)N3CCc2cccs2)c2ccccc2)cc1 | 0.78 | 1350 nM | 1280 nM | 13.1 nM | 
CCN(CC)C(=O)c1ccc(C(=C2CC3CCC(C2)N3CC(=O)c2ccccc2)c2ccccc2)cc1 | 0.68 | 173 nM | 9640 nM | 6.31 nM | 
CCN(CC)C(=O)c1ccc(/C(=C2/C[C@H]3CC[C@@H](C2)N3CCc2ccccc2)c2ccccc2)cc1 | 0.88 | 1390 nM | 317 nM | 42.1 nM | 90%
CCN(CC)C(=O)c1ccc(C(=C2CC3CCC(C2)N3CCC2CCCCC2)c2ccccc2)cc1 | 0.92 | 228 nM | 451 nM | 1.36 nM | 
COCCN(CCOC)C(=O)c1ccc(C(=C2CC3CCC(C2)N3CCc2ccccc2)c2ccccc2)cc1 | 0.71 | 403 nM | 294 nM | 16.6 nM | 
CCN(CC)C(=O)c1ccc(C(=C2CC3CCC(C2)N3CCCc2ccccc2)c2ccccc2)cc1 | 0.88 | 112 nM | 104 nM | 0.56 nM | 13.3%
C=CCN1[C@@H]2CC[C@H]1C/C(=C(/c1ccccc1)c1ccc(C(=O)N(CC)CC)cc1)C2 | 0.83 | 177 nM | 4400 nM | 0.32 nM | 100%
CC1CCCC(C)N1C(=O)c1ccc(/C(=C2\C[C@H]3CC[C@@H](C2)N3CCc2ccccc2)c2ccccc2)cc1 (stereo partly specified) |  | 10000 nM | 571 nM | 11 nM | 
CCN(CC)C(=O)c1ccc(/C(=C2\C[C@H]3CC[C@@H](C2)N3CCc2ccccc2)c2ccccc2)cc1 | 0.82 | 34 nM | 72.3 nM | 0.24 nM | 100%
CCN(CC)C(=O)c1ccc(C(=C2CC3CCC(C2)N3CCc2ccccc2)c2cccc(OC)c2)cc1 | 0.8 | 218 nM | 417 nM | 1.36 nM | 
CCN(CC)C(=O)c1ccc(C(=C2CC3CCC(C2)N3Cc2ccc3c(c2)OCO3)c2ccccc2)cc1 |  | 0.2 nM | 22.4 nM | 0.01 nM | 40%
CCN(CC)C(=O)c1ccc(/C(=C2\C[C@H]3CC[C@@H](C2)N3C)c2ccccc2)cc1 | 0.87 | 153 nM | 2910 nM | 5.7 nM | 80%
C=CCN1[C@@H]2CC[C@H]1C/C(=C(\c1ccccc1)c1ccc(C(=O)N(CC)CC)cc1)C2 | 1.05 | 0.5 nM | 322 nM | 0.025 nM | 100%
CCN(CC)C(=O)c1ccc(C(=C2CC3CCC(C2)N3C)c2ccc(O)cc2)cc1 | 0.86 | 9 nM | 194 nM | 1.89 nM | 
CCN(CCO)C(=O)c1ccc(C(=C2CC3CCC(C2)N3CCc2ccccc2)c2ccccc2)cc1 | 0.77 | 548 nM | 291 nM | 3.2 nM | 
